What all share (type): functional
One assay concerns Cricetinae gen. sp. Nature of the assay: Concentration needed to achieve 50% kill of chinese hamster cells under oxygenated conditions on exposure for 2 hours. Particulars: in Cricetulus griseus, read-out: ED50 (the source's name). The procedure, abridged: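 V-79 Chinese hamster monolayers in MEM with 15% fetal calf serum; ~200 cells plated, attached 2 h, then exposed to a range of drug concentrations for 2 h at 37 °C in air. Drug medium was replaced with fresh medium and cells incubated 6 days at 37 °C in 95% air/5% CO2. Colony formation was scored and the concentration giving 50% kill determined.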

Assay [1] can be described thus: Radiosensitizing effectivity evaluated as its ability to sensitize hypoxic Chinese hamster cells (V-79) towards ionizing radiation at 0.5 mM. The procedure, abridged: (§1)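 Asynchronous V-79 monolayers in MEM with 15% fetal calf serum were exposed to drug at the maximum nontoxic level (1 mM or less). Cultures were made hypoxic by flushing with 95% N2/5% CO2 and irradiated at 400–3000 rad. Full survival curves were obtained, and the enhancement ratio was calculated as D0 of hypoxic controls divided by D0 of hypoxic drug-treated cells.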

Assay [2] is described as follows: Radiosensitizing effectivity evaluated as its ability to sensitize hypoxic Chinese hamster cells (V-79) towards ionizing radiation at 0.1 mM. The procedure, abridged:
as §1

A short description of assay [3]: Radiosensitizing effectivity evaluated as its ability to sensitize hypoxic Chinese hamster cells (V-79) towards ionizing radiation at 1 mM. The procedure, abridged:
as §1

Assay [4] can be described thus: Radiosensitizing effectivity evaluated as its ability to sensitize hypoxic Chinese hamster cells (V-79) towards ionizing radiation at 0.25 mM. The procedure, abridged: as §1

`CC1Cn2c([N+](=O)[O-])cnc2O1` (centres undefined): the EC50 with Cricetinae gen. sp. is 620 µM. The Enhancement ratio in assay [1] is on record as 1.1.
In the case of `CC1Cn2cc([N+](=O)[O-])nc2O1` (centres undefined), in the assay on Cricetinae gen. sp., the EC50 is 1500 µM. In assay [2], the Enhancement ratio is listed as 1.2.
`O=[N+]([O-])c1cn2c(n1)OC(CO)C2` (centres undefined): the EC50 with Cricetinae gen. sp. stood at 2800 µM. Further, in assay [3], the Enhancement ratio is given as 1.
`O=[N+]([O-])c1cn2c(n1)OC(CCl)C2` (centres undefined): in the assay on Cricetinae gen. sp., the EC50 is 1300 µM. Besides, the Enhancement ratio in assay [2] came to 1.1.
Turning to `COCC1Cn2cc([N+](=O)[O-])nc2O1` (centres undefined), the EC50 with Cricetinae gen. sp. turned out to be 1500 µM. The Enhancement ratio in assay [2] stood at 1.1.
In the case of `COCC(O)Cn1cc([N+](=O)[O-])nc1[N+](=O)[O-]` (centres undefined), the EC50 in the assay on Cricetinae gen. sp. stood at 2200 µM. Besides, the Enhancement ratio in assay [1] is given as 2.1; in assay [2], 1.8.
With `O=[N+]([O-])c1cnc2n1CC(CCl)O2` (centres undefined), the EC50 in the assay with Cricetinae gen. sp. turned out to be 610 µM. Also, in assay [1], the Enhancement ratio was 1.1.
Regarding `COCC1Cn2c([N+](=O)[O-])cnc2O1` (centres undefined), in the assay on Cricetinae gen. sp., the EC50 turned out to be 680 µM. Further, the Enhancement ratio in assay [3] stood at 1.
On to `O=[N+]([O-])c1cnc2n1CCO2`, for which the EC50 in the assay with Cricetinae gen. sp. stood at 1000 µM. Further, the Enhancement ratio in assay [4] was found to be 1.6.

(Values after ChEMBL document CHEMBL1121870, “Potential radiosensitizing agents. 2. Synthesis and biological activity of derivatives of dinitroimidazole with oxiranes” (1981).)
